Source: PubChem
Only some compounds are listed: those with a hit (about 4.3% of all), similar ones and a draw of the others.
STAT1 inh: reduces IFN-gamma driven STAT1 reporter signal; inhibition, % at 5.5 µM; NIH 3T3 STAT1-luciferase reporter, luminescence; actives 0.35% (n = 200,000);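 active = inhibition above a set limit, the mean inhibition across all tested compounds plus 3 SD, cut at about 34% in these data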;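 also: 0% = IFN-gamma with DMSO and 100% = IFN-gamma with 300 µM nifuroxazide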
STAT3 act: activators of IL-6 induced STAT3 signaling; activation (% of control), % at 5.6 µM; actives 0.91% (n = 190,000); AID 871; U3A cells, IL-6 STAT3-luciferase reporter, luminescence; 100% = signal with IL-6 EC80 alone;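 active = activation above the screen-wide mean of compound activation plus 3 SD, cut at about 130% in these data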;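 also: 0% = background luminescence of wells with medium and substrate only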
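Test system: human U3A cells carrying STAT3-luciferase construct; control set: IL-6-only wells as 100% reference; timing: compound pre-incubation 1 h before IL-6, then 6 h stimulation at 37 °C; also added: IL-6 stimulus at 33 ng/mL final; evaluation: % activation versus median of IL-6-stimulated wells; detection: reporter luminescence signal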
STAT3 blocker: STAT3 signaling inhibition | U3A cells, IL-6 STAT3-luciferase reporter, luminescence; host cell line lacks STAT1 | inhibition, % at 5.5 µM | actives 0.89% (n = 190,000);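 active = inhibition above the mean inhibition across all screened compounds plus 3 SD, cut at about 44% in these data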;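 also: 0% = DMSO only wells and 100% = 100 µM nifuroxazide control wells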
STAT1 activator: activators of IFN-gamma induced STAT1 signaling | NIH 3T3 STAT1-luciferase reporter, luminescence; 100% = IFN-gamma alone, no compound | activation (% of control), % at 5.5 µM | actives 2.6% (n = 200,000);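 active = activation above the screen-wide mean activation plus 3 SD, cut at about 130% in these data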;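 also: raw ratio to IFN-gamma control signal so 100% means no change and 0% no light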
The depositor's hits bear a star.

Screening CC(C)CCNC(=O)Cc1csc(-c2ccccc2)n1 returned STAT1 inh -4, STAT3 act 112, STAT3 blocker -13 and STAT1 activator 102.
Screening CC1(C)CC(=O)c2cnc3c(C#N)cnn3c2C1 returned STAT1 inh 2, STAT3 act 99, STAT3 blocker 12 and STAT1 activator 96.
For O=C(N/N=C/c1cccs1)c1n[nH]c2c1CCC2 the results were STAT1 inh -33, STAT3 act 79, STAT3 blocker 24 and STAT1 activator 130*.
CCc1cccc(Nc2cnn(C34C[C@@H]5C[C@@H](CC(CC(=O)O)(C5)C3)C4)c(=O)c2Cl)c1 was read as STAT1 inh -42, STAT3 act 109, STAT3 blocker -10 and STAT1 activator 138*.
For Cc1nn(-c2ccccc2)c(N2CCCC2)c1/C=N/NC(=S)Nc1ccccc1F the results were STAT1 inh -32, STAT3 act 95, STAT3 blocker 2 and STAT1 activator 129*.
Screening Cc1ccc(N=C2NC(=O)/C(=C\c3ccsc3)S2)c(C)c1 returned STAT1 inh -7, STAT3 act 104, STAT3 blocker -7 and STAT1 activator 106.
Screening O=C(Nc1cccc([N+](=O)[O-])c1)c1ccc2c(c1)OCCO2 returned STAT1 inh -44, STAT3 act 104, STAT3 blocker -8 and STAT1 activator 139*.
Screening N#Cc1c(NC(=O)c2cccnc2)sc2c1CCC2 returned STAT1 inh -1, STAT3 act 101, STAT3 blocker 5 and STAT1 activator 101.
`C(=C\c1nnc(-c2cccs2)o1)/c1ccccc1` gave STAT1 inh -48, STAT3 act 94, STAT3 blocker 13 and STAT1 activator 143*.
Screening OC1(c2cccc(C(F)(F)F)c2)CCN(c2ccc(-c3ccccc3)nn2)CC1 returned STAT1 inh -45, STAT3 act 118, STAT3 blocker -18 and STAT1 activator 141*.
For CCN1/C(=C/C(=O)c2ccco2)Sc2ccccc21 the results were STAT1 inh -12, STAT3 act 114, STAT3 blocker -15 and STAT1 activator 111.
`COc1cccc(CN=C2Nc3ccccc3CS2)c1` gave STAT1 inh -50, STAT3 act 111, STAT3 blocker -4 and STAT1 activator 147*.
For O=c1c2c(nc3cc(-c4cccc(F)c4)[nH]n13)CCC2 the results were STAT1 inh -32, STAT3 act 80, STAT3 blocker 27 and STAT1 activator 130*.
`Nc1ccc2c(c1)sc1ccccc12` gave STAT1 inh -33, STAT3 act 94, STAT3 blocker 11 and STAT1 activator 130*.
COC(=O)c1c(NC(=O)CSc2ccccc2N)sc(C)c1C was read as STAT1 inh 3, STAT3 act 92, STAT3 blocker 19 and STAT1 activator 97.
CN(Cc1ccccc1)C(=O)COC(=O)C1CCN(S(=O)(=O)c2cccs2)CC1 was read as STAT1 inh 4, STAT3 act 106, STAT3 blocker -3 and STAT1 activator 96.
For CN(C)c1nnc(-c2ccc(Cl)cc2)o1 the results were STAT1 inh -19, STAT3 act 87, STAT3 blocker 17 and STAT1 activator 116.
Screening Cc1ccc(NC(=O)CSc2nsc(SCC(=O)Nc3ccc(C)cc3C)c2C#N)c(C)c1 returned STAT1 inh 0, STAT3 act 94, STAT3 blocker 7 and STAT1 activator 100.
For CC1CN(C(=O)C2CC2)C(C)CN1C(=O)C1CC1 (centres undefined) the results were STAT1 inh -5, STAT3 act 102, STAT3 blocker -7 and STAT1 activator 104.
`Cc1ccc(-c2cc(=O)c3cc(Cl)ccc3[nH]2)cc1` gave STAT1 inh -44 and STAT1 activator 143*.
For CCC(C)(C)C1CCc2nc3ccccc3c(C(=O)OC(C)C(=O)Nc3c(C)n(C)n(-c4ccccc4)c3=O)c2C1 (centres undefined) the results were STAT1 inh -3, STAT3 act 107, STAT3 blocker -10 and STAT1 activator 103.
CC(=C/c1ccc(C(C)C)cc1)/C=N/NC(=O)CSc1ccccn1 was read as STAT1 inh -55, STAT3 act 134*, STAT3 blocker -40 and STAT1 activator 149*.
`CCCCNC(=S)Nc1cccc2cnccc12` gave STAT1 inh 12, STAT3 act 103, STAT3 blocker -9 and STAT1 activator 90.
For CC(C)(C)c1csc(NC(=O)c2cccs2)n1 the results were STAT1 inh -33, STAT3 act 101, STAT3 blocker 2 and STAT1 activator 130*.
For Cc1occc1C(=O)Nc1ccc(Br)cc1F the results were STAT1 inh -32, STAT3 act 99, STAT3 blocker 7 and STAT1 activator 130*.
Cc1ccccc1C(=O)NNC(=O)c1ccoc1C was read as STAT1 inh 5, STAT3 act 101, STAT3 blocker 0 and STAT1 activator 96.
Screening O=C(Nc1ccc(N2CCOCC2)cc1)c1cnsn1 returned STAT1 inh 44*, STAT3 act 31, STAT3 blocker 87* and STAT1 activator 60.
Cc1cc(C(=O)NCCc2ccccc2)ccc1[N+](=O)[O-] was read as STAT1 inh -38, STAT3 act 106, STAT3 blocker -2 and STAT1 activator 134*.
Screening COc1ccc(-n2nnnc2S(=O)(=O)CC(=O)N2CCCCC2)cc1 returned STAT1 inh 36*, STAT3 act 82, STAT3 blocker 29 and STAT1 activator 67.
For Cc1nc2cc(-c3ccccc3)sc2c(=O)n1N the results were STAT1 inh 86*, STAT3 act 13, STAT3 blocker 99* and STAT1 activator 21.
For CCCN(Cc1nnc(-c2ccccc2Cl)o1)C(=O)c1cc([N+](=O)[O-])cc([N+](=O)[O-])c1 the results were STAT1 inh -3, STAT3 act 105, STAT3 blocker 4 and STAT1 activator 101.
c1ccc2c(c1)CCN(c1nc3ccccc3n3cnnc13)C2 was read as STAT1 inh 2, STAT3 act 132, STAT3 blocker -34 and STAT1 activator 98.
Screening COc1ccc(-c2noc(-c3cccnc3)n2)cc1OC returned STAT1 inh -44, STAT3 act 100, STAT3 blocker 9 and STAT1 activator 140*.
COc1cccc(-n2ccnc2SCC(=O)Nc2cc(C)on2)c1 was read as STAT1 inh 7, STAT3 act 100, STAT3 blocker 7 and STAT1 activator 92.
Screening CCSc1nnc(Nc2ccc(C)cc2)s1 returned STAT1 inh -47, STAT3 act 103, STAT3 blocker 2 and STAT1 activator 143*.
CCOC(=O)C1=C(CSc2nc(-c3ccccc3)ccc2C#N)OC(N)=C(C#N)C1c1ccc(OC)cc1 (centres undefined) was read as STAT1 inh -53, STAT3 act 103, STAT3 blocker -1 and STAT1 activator 147*.
For Cc1cc2oc(=O)cc(Cn3nnc(-c4ccc(Cl)cc4)n3)c2cc1C(C)C the results were STAT1 inh -5, STAT3 act 104, STAT3 blocker 1 and STAT1 activator 105.
